From ChEMBL document CHEMBL1127523, “Design and synthesis of side-chain conformationally restricted phenylalanines and their use for structure-activity studies on tachykinin NK-1 receptor” (J Med Chem, 1994)
Starred links: 1 amine or outer side, 2 acyl side, 3 side chain; linkers in the order of their positions; H or OH if unused. Non-standard residues stand in square brackets, D forms with d. Residues, ends and D or L forms follow the SMILES beside them. Gly(9-fluorenyl) = N[C@H](C(=O)O)C1c2ccccc2-c2ccccc21; X1 = O=C([C@@H](N[*:1])C1CCc2ccccc21)[*:2]; Dip = N[C@H](C(=O)O)C(c1ccccc1)c1ccccc1

Tests used:
Cavia porcellus [1] = organism: Cavia porcellus; experiment: pKB value of compound was determined in presence of antagonist RP-67580 at conc. of 10e-7 M; format: functional
Substance-K receptor = biological target: T1, Substance-K receptor (Rattus norvegicus, UniProt P16610); experiment: Concentration required to inhibit the specific binding of [3H]NKA to Neurokinin-2 (NK-2) receptor in rat duodenum membranes
T1 sequence (P16610 whole entry): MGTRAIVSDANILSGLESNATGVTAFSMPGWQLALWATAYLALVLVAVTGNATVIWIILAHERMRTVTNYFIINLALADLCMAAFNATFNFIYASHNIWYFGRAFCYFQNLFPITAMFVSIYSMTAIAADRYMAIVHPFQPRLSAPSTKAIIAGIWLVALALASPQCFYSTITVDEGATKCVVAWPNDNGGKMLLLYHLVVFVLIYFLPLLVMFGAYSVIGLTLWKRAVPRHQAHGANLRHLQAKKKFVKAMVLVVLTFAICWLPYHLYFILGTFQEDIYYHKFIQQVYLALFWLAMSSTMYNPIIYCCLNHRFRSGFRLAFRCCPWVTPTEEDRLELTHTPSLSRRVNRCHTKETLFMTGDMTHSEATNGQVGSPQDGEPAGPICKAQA

Cavia porcellus [2] = organism: Cavia porcellus; experiment: Effective concentration required for its inhibition of nonspecific binding to guinea pig ileal membranes; format: functional
Substance-P receptor = Substance-P receptor (Rattus norvegicus, UniProt P14600); experiment: Concentration required to inhibit the specific binding of [125I]BH-SP to Neurokinin-1 (NK-1) receptor in rat brain synaptosomes; format: subcellular
Neuromedin-K receptor = biological target: T2, Neuromedin-K receptor (Rattus norvegicus, UniProt P16177); experiment: Concentration required to inhibit the specific binding of [125I]BH-ELE to Neurokinin-3 (NK-3) receptor in rat brain synaptosomes; format: subcellular
T2 sequence (P16177 whole entry): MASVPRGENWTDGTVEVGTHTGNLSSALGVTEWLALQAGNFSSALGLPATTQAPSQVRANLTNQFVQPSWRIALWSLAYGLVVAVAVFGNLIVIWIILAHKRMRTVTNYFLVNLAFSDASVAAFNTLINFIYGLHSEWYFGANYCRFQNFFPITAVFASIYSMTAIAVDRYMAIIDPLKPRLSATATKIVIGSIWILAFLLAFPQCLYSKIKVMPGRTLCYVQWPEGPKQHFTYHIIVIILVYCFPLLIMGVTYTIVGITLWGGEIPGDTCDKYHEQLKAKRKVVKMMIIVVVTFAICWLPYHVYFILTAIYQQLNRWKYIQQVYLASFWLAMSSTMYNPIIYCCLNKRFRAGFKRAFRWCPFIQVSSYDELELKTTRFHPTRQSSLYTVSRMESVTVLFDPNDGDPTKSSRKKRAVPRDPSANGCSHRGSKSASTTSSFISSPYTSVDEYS
Outline: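 Rat brain synaptosomes in Krebs-Ringer phosphate buffer with BSA, bacitracin and glucose. Incubated 15 min at 20 °C with 40 pM [125I]BHELE and increasing peptide concentrations, gamma counted. Triplicates, two to eight independent experiments; nonspecific binding defined with eledoisin 10⁻⁶ M. IC50 estimated from Hill plots of titration curves.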

Cavia porcellus [3] = organism: Cavia porcellus; experiment: Concentration required to inhibit nonspecific binding of [125I]BH-SP to guinea pig ileal membranes; format: functional

Sequence of Substance-P receptor (P14600 whole entry): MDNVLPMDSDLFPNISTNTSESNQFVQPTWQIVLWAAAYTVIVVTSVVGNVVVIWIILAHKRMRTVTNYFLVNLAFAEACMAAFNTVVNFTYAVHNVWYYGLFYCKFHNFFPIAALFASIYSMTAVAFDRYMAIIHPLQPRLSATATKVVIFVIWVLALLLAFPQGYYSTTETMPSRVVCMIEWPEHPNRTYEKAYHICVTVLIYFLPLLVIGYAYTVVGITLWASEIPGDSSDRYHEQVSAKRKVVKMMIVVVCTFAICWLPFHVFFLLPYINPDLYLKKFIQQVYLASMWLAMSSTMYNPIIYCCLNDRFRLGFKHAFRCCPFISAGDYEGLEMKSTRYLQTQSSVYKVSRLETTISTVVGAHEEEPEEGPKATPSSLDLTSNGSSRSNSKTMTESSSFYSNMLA

SMILES	IC50 (Substance-K receptor) [µM]	EC50 (Cavia porcellus [2]) [µM]	IC50 (Substance-P receptor) [µM]	IC50 (Neuromedin-K receptor) [µM]	IC50 (Cavia porcellus [3]) [µM]	pKb (Cavia porcellus [1])
CSCC[C@H](NC(=O)[C@H](CC(C)C)NC(=O)CNC(=O)[C@H](Cc1ccccc1)NC(=O)[C@H](CCc1ccccc1)NC(=O)[C@H](CCC(N)=O)NC(=O)[C@H](CCC(N)=O)NC(=O)[C@@H]1CCCN1C(=O)[C@H](CCCCN)NC(=O)[C@@H]1CCCN1C(=O)[C@@H](N)CCCN=C(N)N)C(N)=O [listing 1 of 2 here]	–	–	–	–	–	7.25
CSCC[C@H](NC(=O)[C@H](CC(C)C)NC(=O)CNC(=O)[C@@H](NC(=O)[C@H](Cc1ccccc1)NC(=O)[C@H](CCC(N)=O)NC(=O)[C@H](CCC(N)=O)NC(=O)[C@@H]1CCCN1C(=O)[C@H](CCCCN)NC(=O)[C@@H]1CCCN1C(=O)[C@@H](N)CCCN=C(N)N)[C@@H]1CCc2cc3ccccc3cc21)C(N)=O	0.057	0.0028	0.028	0.18	–	–
CSCC[C@H](NC(=O)[C@H](CC(C)C)NC(=O)CNC(=O)[C@H](Cc1ccccc1)NC(=O)[C@@H](NC(=O)[C@H](CCC(N)=O)NC(=O)[C@H](CCC(N)=O)NC(=O)[C@@H]1CCCN1C(=O)[C@H](CCCCN)NC(=O)[C@@H]1CCCN1C(=O)[C@@H](N)CCCN=C(N)N)[C@@H]1CCc2ccccc21)C(N)=O [listing 1 of 2 here]	–	–	–	–	–	7.06
CSCC[C@H](NC(=O)[C@H](CC(C)C)NC(=O)CNC(=O)[C@H](Cc1ccccc1)NC(=O)[C@@H](NC(=O)[C@H](CCC(N)=O)NC(=O)[C@H](CCC(N)=O)NC(=O)[C@@H]1CCCN1C(=O)[C@H](CCCCN)NC(=O)[C@@H]1CCCN1C(=O)[C@@H](N)CCCN=C(N)N)C1CCc2cc3ccccc3cc21)C(N)=O (some centres not stated) [listing 2 of 2 here]	–	–	–	–	–	7.3
CSCC[C@H](NC(=O)[C@H](CC(C)C)NC(=O)CNC(=O)[C@H](Cc1ccccc1)NC(=O)[C@@H](NC(=O)[C@H](CCC(N)=O)NC(=O)[C@H](CCC(N)=O)NC(=O)[C@@H]1CCCN1C(=O)[C@H](CCCCN)NC(=O)[C@@H]1CCCN1C(=O)[C@@H](N)CCCN=C(N)N)C1Cc2ccccc2C1)C(N)=O	1.7	1.3	2.3	> 10	–	–
CSCC[C@H](NC(=O)[C@H](CC(C)C)NC(=O)CNC(=O)[C@@H](NC(=O)[C@H](Cc1ccccc1)NC(=O)[C@H](CCC(N)=O)NC(=O)[C@H](CCC(N)=O)NC(=O)[C@@H]1CCCN1C(=O)[C@H](CCCCN)NC(=O)[C@@H]1CCCN1C(=O)[C@@H](N)CCCN=C(N)N)C(C)(C)S(C)(=O)=O)C(N)=O	0.16	0.0011	0.00784	0.19	–	–
CSCC[C@H](NC(=O)[C@H](CC(C)C)NC(=O)CNC(=O)[C@H](Cc1ccccc1)NC(=O)[C@H](CCc1ccccc1)NC(=O)[C@H](CCC(N)=O)NC(=O)[C@H](CCC(N)=O)NC(=O)[C@@H]1CCCN1C(=O)[C@H](CCCCN)NC(=O)[C@@H]1CCCN1C(=O)[C@@H](N)CCCN=C(N)N)C(N)=O [listing 2 of 2 here]	1.9	0.0058	–	> 10	0.019	–

The remaining compounds from weak to strong by EC50 (Cavia porcellus [2]), led by results:

IC50 (Substance-K receptor) [µM]	EC50 (Cavia porcellus [2]) [µM]	IC50 (Substance-P receptor) [µM]	IC50 (Neuromedin-K receptor) [µM]	IC50 (Cavia porcellus [3]) [µM]	SMILES	pKb (Cavia porcellus [1])
3.9	4.17	2.8	> 10	–	CSCC[C@H](NC(=O)[C@H](CC(C)C)NC(=O)CNC(=O)[C@H](Cc1ccccc1)NC(=O)[C@H](NC(=O)[C@H](CCC(N)=O)NC(=O)[C@H](CCC(N)=O)NC(=O)[C@@H]1CCCN1C(=O)[C@H](CCCCN)NC(=O)[C@@H]1CCCN1C(=O)[C@@H](N)CCCN=C(N)N)C1Cc2ccccc2C1)C(N)=O	–
6	0.02	2.5	> 10	0.26	CSCC[C@H](NC(=O)[C@H](CC(C)C)NC(=O)[C@@H]1CCCN1C(=O)[C@@H](NC(=O)[C@H](Cc1ccccc1)NC(=O)[C@H](CCC(N)=O)NC(=O)[C@H](CCC(N)=O)NC(=O)[C@@H]1CCCN1C(=O)[C@H](CCCCN)NC(=O)[C@@H]1CCCN1C(=O)[C@@H](N)CCCN=C(N)N)C(c1ccccc1)c1ccccc1)C(N)=O (H-RPKPQQF[Dip]PLM-NH2)	–
–	0.015	–	–	0.26	CSCC[C@H](NC(=O)[C@H](CC(C)C)NC(=O)CNC(=O)[C@@H](NC(=O)[C@H](Cc1ccccc1)NC(=O)[C@H](CCC(N)=O)NC(=O)[C@H](CCC(N)=O)NC(=O)[C@@H]1CCCN1C(=O)[C@H](CCCCN)NC(=O)[C@@H]1CCCN1C(=O)[C@@H](N)CCCN=C(N)N)C(c1ccccc1)c1ccccc1)C(N)=O	–
0.69	0.0095	1.4	3.1	0.11	CSCC[C@H](NC(=O)[C@H](CC(C)C)NC(=O)CNC(=O)[C@H](Cc1ccccc1)NC(=O)[C@@H](NC(=O)[C@H](CCC(N)=O)NC(=O)[C@H](CCC(N)=O)NC(=O)[C@@H]1CCCN1C(=O)[C@H](CCCCN)NC(=O)[C@@H]1CCCN1C(=O)[C@@H](N)CCCN=C(N)N)C1c2ccccc2-c2ccccc21)C(N)=O	–
0.12	0.0069	0.048	1.6	0.049	CSCC[C@H](NC(=O)[C@H](CC(C)C)NC(=O)CNC(=O)[C@H](Cc1ccccc1)NC(=O)[C@@H](NC(=O)[C@H](CCC(N)=O)NC(=O)[C@H](CCC(N)=O)NC(=O)[C@@H]1CCCN1C(=O)[C@H](CCCCN)NC(=O)[C@@H]1CCCN1C(=O)[C@@H](N)CCCN=C(N)N)C1CCc2cc3ccccc3cc21)C(N)=O (some centres not stated) [listing 1 of 2 here]	–
0.53	0.0069	0.054	2.1	0.023	CSCC[C@H](NC(=O)[C@H](CC(C)C)NC(=O)CNC(=O)[C@H](Cc1ccccc1)NC(=O)[C@@H](NC(=O)[C@H](CCC(N)=O)NC(=O)[C@H](CCC(N)=O)NC(=O)[C@@H]1CCCN1C(=O)[C@H](CCCCN)NC(=O)[C@@H]1CCCN1C(=O)[C@@H](N)CCCN=C(N)N)[C@@H]1CCc2ccccc21)C(N)=O [listing 2 of 2 here]	–
0.11	0.0034	0.029	0.45	0.0079	CSCC[C@H](NC(=O)[C@H](CC(C)C)NC(=O)CNC(=O)[C@@H](NC(=O)[C@@H](NC(=O)[C@H](CCC(N)=O)NC(=O)[C@H](CCC(N)=O)NC(=O)[C@@H]1CCCN1C(=O)[C@H](CCCCN)NC(=O)[C@@H]1CCCN1C(=O)[C@@H](N)CCCN=C(N)N)C1CCc2ccccc21)C1c2ccccc2-c2ccccc21)C(N)=O (some centres not stated) (H-RPKPQQ[X1][Gly(9-fluorenyl)]GLM-NH2)	–
0.45	0.0028	–	1.9	0.074	CSCC[C@H](NC(=O)[C@H](CC(C)C)NC(=O)CNC(=O)[C@H](CCc1ccccc1)NC(=O)[C@H](Cc1ccccc1)NC(=O)[C@H](CCC(N)=O)NC(=O)[C@H](CCC(N)=O)NC(=O)[C@@H]1CCCN1C(=O)[C@H](CCCCN)NC(=O)[C@@H]1CCCN1C(=O)[C@@H](N)CCCN=C(N)N)C(N)=O	–
1.3	0.0017	0.0033	15	–	CSCC[C@H](NC(=O)[C@H](CC(C)C)NC(=O)[C@@H]1CCCN1C(=O)[C@@H](NC(=O)[C@H](Cc1ccccc1)NC(=O)[C@H](CCC(N)=O)NC(=O)[C@H](CCC(N)=O)NC(=O)[C@@H]1CCCN1C(=O)[C@H](CCCCN)NC(=O)[C@@H]1CCCN1C(=O)[C@@H](N)CCCN=C(N)N)C1c2ccccc2-c2ccccc21)C(N)=O (H-RPKPQQF[Gly(9-fluorenyl)]PLM-NH2)	–
0.38	0.0012	0.0031	2.2	–	CSCC[C@H](NC(=O)[C@H](CC(C)C)NC(=O)CNC(=O)[C@H](Cc1ccccc1)NC(=O)[C@@H](NC(=O)[C@H](CCC(N)=O)NC(=O)[C@H](CCC(N)=O)NC(=O)[C@@H]1CCCN1C(=O)[C@H](CCCCN)NC(=O)[C@@H]1CCCN1C(=O)[C@@H](N)CCCN=C(N)N)[C@H]1CCc2ccccc21)C(N)=O	–
